# Data published in ChEMBL document CHEMBL5661979, “Pharmacological inhibition of BMK1 suppresses tumor growth through promyelocytic leukemia protein” (Cancer Cell, 2010).
# How the values were obtained:
# Type in all cases: subcellular
# [1] = target: Protein kinase C theta type (Homo sapiens, UniProt Q04759); assay: Inhibition of PKCtheta in human HeLa cells lysate pre incubated for 15 mins followed by ATP acyl phosphate probe addition and measured after 10 mins by LC-MS/MS analysis
# [2] = target: T1, Phosphorylase b kinase gamma catalytic chain, liver/testis isoform (Homo sapiens) (UniProt P15735); assay: Inhibition of PHKG2 in human HeLa cells lysate at 2 uM pre incubated for 15 mins followed by ADP acyl phosphate probe addition and measured after 10 mins by LC-MS/MS analysis relative to control; details: time 25.0 min
# T1 sequence (whole entry): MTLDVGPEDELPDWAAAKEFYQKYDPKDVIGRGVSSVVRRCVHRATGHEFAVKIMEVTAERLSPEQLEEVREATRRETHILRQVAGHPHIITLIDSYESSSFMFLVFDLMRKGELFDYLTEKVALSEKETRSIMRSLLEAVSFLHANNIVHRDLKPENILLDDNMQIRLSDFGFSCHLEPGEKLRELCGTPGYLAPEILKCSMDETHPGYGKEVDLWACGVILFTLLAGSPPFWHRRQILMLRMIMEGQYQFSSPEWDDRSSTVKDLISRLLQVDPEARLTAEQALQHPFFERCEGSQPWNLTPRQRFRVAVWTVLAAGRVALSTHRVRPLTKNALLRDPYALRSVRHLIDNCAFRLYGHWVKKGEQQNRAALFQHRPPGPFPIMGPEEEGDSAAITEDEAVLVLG
# [3] = target: T2, Serine/threonine-protein kinase A-Raf (Homo sapiens) (UniProt P10398); assay: Inhibition of ARAF in human HeLa cells lysate at 10 uM pre incubated for 15 mins followed by ATP acyl phosphate probe addition and measured after 10 mins by LC-MS/MS analysis relative to control; details: time 25.0 min
# T2 sequence (whole entry): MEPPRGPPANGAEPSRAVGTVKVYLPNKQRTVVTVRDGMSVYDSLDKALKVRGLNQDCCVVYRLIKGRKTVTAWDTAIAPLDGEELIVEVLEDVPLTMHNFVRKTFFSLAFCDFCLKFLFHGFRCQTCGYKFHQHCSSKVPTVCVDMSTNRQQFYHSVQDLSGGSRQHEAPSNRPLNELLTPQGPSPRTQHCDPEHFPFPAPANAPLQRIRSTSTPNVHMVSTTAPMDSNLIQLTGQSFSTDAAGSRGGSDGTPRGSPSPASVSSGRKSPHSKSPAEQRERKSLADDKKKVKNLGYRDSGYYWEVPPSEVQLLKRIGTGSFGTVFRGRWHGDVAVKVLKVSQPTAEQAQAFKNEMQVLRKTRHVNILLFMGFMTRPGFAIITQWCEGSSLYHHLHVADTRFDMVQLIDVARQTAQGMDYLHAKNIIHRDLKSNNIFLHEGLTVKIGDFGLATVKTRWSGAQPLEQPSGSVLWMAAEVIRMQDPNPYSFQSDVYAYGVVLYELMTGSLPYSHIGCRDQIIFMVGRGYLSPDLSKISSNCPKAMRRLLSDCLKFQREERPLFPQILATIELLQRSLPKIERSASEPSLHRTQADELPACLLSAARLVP
# Method in brief: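 KiNativ-type profiling in HeLa lysate (5 mg/mL total protein). Lysate preincubated 15 min with inhibitor at 50, 10, 2, 0.8 or 0 μM, then ATP or ADP acylphosphate probe added (5 μM final) for 10 min. Reaction stopped with urea and analysed by targeted MS, using up to four fragment ions per kinase peptide-probe conjugate. % inhibition calculated against untreated lysate. Duplicate reactions.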
# [4] = target: T3, Serine/threonine-protein kinase TAO2 (Homo sapiens) (UniProt Q9UL54); assay: Inhibition of TAO2 in human HeLa cells lysate at 2 uM pre incubated for 15 mins followed by ATP acyl phosphate probe addition and measured after 10 mins by LC-MS/MS analysis relative to control; details: time 25.0 min
# T3 sequence (whole entry): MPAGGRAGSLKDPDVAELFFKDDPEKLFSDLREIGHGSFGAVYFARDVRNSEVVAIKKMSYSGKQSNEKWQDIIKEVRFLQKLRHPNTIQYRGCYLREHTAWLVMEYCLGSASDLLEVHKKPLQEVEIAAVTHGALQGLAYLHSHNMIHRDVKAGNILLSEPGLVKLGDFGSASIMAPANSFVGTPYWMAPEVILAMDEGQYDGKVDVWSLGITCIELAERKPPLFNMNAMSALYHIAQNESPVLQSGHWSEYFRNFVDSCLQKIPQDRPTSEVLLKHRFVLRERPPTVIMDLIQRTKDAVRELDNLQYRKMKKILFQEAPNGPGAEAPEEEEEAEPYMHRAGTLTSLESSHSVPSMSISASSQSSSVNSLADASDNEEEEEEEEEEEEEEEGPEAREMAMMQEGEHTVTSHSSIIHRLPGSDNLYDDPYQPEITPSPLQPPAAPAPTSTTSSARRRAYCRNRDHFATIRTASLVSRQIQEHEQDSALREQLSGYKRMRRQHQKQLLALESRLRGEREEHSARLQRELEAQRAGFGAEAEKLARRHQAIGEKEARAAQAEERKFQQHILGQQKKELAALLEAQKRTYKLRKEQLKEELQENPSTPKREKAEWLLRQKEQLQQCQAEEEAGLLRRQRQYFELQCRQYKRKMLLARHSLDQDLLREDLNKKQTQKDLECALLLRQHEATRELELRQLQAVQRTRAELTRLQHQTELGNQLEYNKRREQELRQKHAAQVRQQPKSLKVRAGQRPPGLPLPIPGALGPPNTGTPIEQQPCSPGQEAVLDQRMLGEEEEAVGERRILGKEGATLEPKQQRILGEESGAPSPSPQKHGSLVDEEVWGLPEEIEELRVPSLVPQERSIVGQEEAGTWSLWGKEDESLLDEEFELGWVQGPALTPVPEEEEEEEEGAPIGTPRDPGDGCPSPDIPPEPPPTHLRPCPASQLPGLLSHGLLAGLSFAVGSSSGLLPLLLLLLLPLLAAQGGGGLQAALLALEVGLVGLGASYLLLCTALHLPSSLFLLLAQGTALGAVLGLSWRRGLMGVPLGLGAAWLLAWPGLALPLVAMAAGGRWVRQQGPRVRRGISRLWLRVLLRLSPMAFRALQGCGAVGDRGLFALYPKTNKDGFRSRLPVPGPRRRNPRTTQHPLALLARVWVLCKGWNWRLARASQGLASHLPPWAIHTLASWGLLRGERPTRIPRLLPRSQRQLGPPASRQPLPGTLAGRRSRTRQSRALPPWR
# Sequence of Protein kinase C theta type (Q04759 whole entry, canonical isoform): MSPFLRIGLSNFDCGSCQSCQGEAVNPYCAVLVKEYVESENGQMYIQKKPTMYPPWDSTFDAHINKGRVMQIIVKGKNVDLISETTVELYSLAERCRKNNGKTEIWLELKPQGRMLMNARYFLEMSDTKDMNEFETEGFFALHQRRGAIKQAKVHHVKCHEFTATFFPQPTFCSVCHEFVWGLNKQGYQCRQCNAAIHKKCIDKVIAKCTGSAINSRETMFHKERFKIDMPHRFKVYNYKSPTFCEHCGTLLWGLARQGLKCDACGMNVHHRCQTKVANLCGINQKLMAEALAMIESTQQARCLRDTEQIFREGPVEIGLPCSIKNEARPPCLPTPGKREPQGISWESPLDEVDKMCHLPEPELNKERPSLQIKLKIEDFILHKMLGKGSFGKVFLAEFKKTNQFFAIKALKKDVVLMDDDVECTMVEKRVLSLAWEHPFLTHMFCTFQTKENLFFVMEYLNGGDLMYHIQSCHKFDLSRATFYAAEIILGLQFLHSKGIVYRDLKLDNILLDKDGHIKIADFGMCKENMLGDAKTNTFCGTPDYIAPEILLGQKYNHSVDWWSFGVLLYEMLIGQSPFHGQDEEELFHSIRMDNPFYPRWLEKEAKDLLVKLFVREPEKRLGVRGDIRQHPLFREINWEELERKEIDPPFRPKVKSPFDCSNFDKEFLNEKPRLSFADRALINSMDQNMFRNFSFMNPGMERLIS
structure (smiles),measurement,setting,value
CCOc1cc(N2CCC(O)CC2)ccc1Nc1ncc2c(n1)N(C)c1ccccc1C(=O)N2C,IC50,[1],> 50 µM
same,inhibition,[2],3.4%
same,inhibition,[3],11.2%
same,inhibition,[4],-8.5%
